Drawing on paper PMC8281356 (Chemical biology & drug design, 2021), this text covers IC50 for 3 molecules.

Bounds are passed on as bounds.

The target in test [1] is T1, ovine COX-1 (Ovis aries, UniProt P05979).
T1 sequence (P05979 25-600): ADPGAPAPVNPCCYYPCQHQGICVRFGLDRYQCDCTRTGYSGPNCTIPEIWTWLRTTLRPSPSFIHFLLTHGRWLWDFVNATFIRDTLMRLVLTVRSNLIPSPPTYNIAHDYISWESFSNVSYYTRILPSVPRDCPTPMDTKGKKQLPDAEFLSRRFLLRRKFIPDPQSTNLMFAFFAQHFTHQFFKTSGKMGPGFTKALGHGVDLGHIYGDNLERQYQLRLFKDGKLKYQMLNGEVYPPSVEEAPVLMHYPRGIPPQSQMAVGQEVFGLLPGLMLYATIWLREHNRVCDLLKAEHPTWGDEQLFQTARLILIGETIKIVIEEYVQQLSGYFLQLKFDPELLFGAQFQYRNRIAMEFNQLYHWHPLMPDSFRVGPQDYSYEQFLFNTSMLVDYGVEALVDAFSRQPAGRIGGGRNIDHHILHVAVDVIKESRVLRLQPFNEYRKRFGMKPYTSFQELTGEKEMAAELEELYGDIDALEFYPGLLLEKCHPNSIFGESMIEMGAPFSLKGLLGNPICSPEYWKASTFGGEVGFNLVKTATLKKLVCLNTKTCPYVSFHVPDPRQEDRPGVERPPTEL
As to the kind of experiment: COX fluorescent inhibitor screening kit. Type of test: biochemical. The essentials:
(§1)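 Ovine COX-1 or human recombinant COX-2 with heme and ADHP in 100 mM Tris-HCl, pH 8.0. Test compound from 10 mM DMSO stock, final 2.5–100 μM. Arachidonic acid starts the reaction, 2 min at room temperature. Resorufin read at ex 535/em 590 nm. Percent inhibition vs no-inhibitor control; IC50 from concentration–inhibition curve, triplicate determinations.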

In test [2] the target is T2, human recombinant COX-2 (Homo sapiens, UniProt P35354).
T2 sequence (P35354 18-604): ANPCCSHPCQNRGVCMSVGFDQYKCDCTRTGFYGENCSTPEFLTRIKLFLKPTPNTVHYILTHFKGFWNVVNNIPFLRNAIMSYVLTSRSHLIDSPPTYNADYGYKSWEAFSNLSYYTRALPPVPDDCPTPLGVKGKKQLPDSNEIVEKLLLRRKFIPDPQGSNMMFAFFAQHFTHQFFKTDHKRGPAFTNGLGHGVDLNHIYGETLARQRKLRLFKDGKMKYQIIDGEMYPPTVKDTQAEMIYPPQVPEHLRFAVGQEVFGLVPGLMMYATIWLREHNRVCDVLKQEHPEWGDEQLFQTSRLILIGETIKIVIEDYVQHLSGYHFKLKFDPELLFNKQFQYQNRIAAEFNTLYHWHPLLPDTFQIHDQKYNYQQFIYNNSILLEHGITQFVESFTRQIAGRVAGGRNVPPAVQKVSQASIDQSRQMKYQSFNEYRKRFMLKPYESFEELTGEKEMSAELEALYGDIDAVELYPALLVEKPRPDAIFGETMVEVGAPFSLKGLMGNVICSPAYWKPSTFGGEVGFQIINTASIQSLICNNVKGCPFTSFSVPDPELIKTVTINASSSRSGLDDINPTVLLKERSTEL
In words: COX fluorescent inhibitor screening kit. In kind it is biochemical. The essentials:
as §1

Take `CC(=O)OC[C@H]1O[C@@H](OC(C)=O)[C@H](NC(=O)Cc2ccccc2Nc2c(Cl)cccc2Cl)[C@@H](OC(C)=O)[C@@H]1OC(C)=O` [compound 3]: the IC50 is 25.5 µM in test [1] and < 2.5 µM in test [2].
Consider `COc1ccc2c(c1)c(CC(=O)N[C@H]1[C@H](OC(C)=O)O[C@H](COC(C)=O)[C@@H](OC(C)=O)[C@@H]1OC(C)=O)c(C)n2C(=O)c1ccc(Cl)cc1` [compound 4], for which the values for the IC50 in test [1] and in test [2] were 24.9 µM and 33.6 µM, respectively.
Taken in the same sequence, the figures for `CC(=O)OC[C@H]1O[C@@H](OC(C)=O)[C@H](NC(=O)c2ccccc2Nc2cccc(C)c2C)[C@@H](OC(C)=O)[C@@H]1OC(C)=O` [compound 5, 1,3,4,6-Tetra-O-acetyl-2-deoxy-2-(2-((2,3-dimethylphenyl)amino)benzamido)-β-D-glucopyranose] were < 2.5 µM and > 100 µM.

For orientation: IC50 means the concentration at which inhibition is half-maximal.
